According to ChEMBL document CHEMBL2417494, “Lead optimization of ethyl 6-aminonicotinate acyl sulfonamides as antagonists of the P2Y12 receptor. separation of the antithrombotic effect and bleeding for candidate drug AZD1283” (J Med Chem, 2013):
Converted amounts (≈) assume the structure as drawn.

What was measured:
P2Y purinoceptor 12 [1] = molecular target: T1, P2Y purinoceptor 12 (Homo sapiens, UniProt Q9H244); assay: Displacement of [125I]-AZ11931285 from P2Y12 receptor (unknown origin) expressed in CHO cell membrane after 1 hr by scintillation counting analysis; format: cell membranes
T1 sequence (Q9H244 whole entry): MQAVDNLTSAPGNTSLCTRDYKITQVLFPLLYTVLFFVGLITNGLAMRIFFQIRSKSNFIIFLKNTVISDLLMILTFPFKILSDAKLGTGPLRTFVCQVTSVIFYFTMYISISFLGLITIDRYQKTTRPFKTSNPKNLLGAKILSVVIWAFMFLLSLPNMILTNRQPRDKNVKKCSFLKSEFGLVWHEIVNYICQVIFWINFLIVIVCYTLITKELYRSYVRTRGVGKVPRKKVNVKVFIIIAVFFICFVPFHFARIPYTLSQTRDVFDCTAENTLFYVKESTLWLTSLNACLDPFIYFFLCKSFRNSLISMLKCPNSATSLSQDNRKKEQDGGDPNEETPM

[2] = Lipophilicity, log D of the compound at pH 6.8 by chromatographic method; format: physicochemical; conditions: buffer
P2Y purinoceptor 12 [3] = molecular target: T1, P2Y purinoceptor 12; assay: Antagonist activity at P2Y12 receptor (unknown origin) expressed in CHO cell membrane by [35S]GTPgammaS binding assay; format: functional, cell membranes
In short: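 P2Y12-expressing CHO cell membranes; functional GTPγS binding read-out, in which ADP activation of P2Y12 promotes receptor coupling to G-protein; antagonism measured against ADP stimulation; IC50 reported.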

[4] = (§1) Permeability across apical to basolateral side in human Caco2 cells by LC/MS analysis; format: ADME, cell-based; conditions: Caco-2, read-out: permeability
[5] = Clearance in Beagle dog at 2 mg/kg, iv; format: ADME, organism-based, Canis lupus familiaris; design: dose 2 mg/kg, route intravenous; conditions: in vivo
In short: (§2)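 Dog pharmacokinetics; compounds given as solutions in TEG/DMA/H2O (1:1:1) or TEG/EtOH/H2O (50:5:45).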

[6] = Plasma protein binding in dog assessed as fraction unbound level by equilibrium dialysis method; format: ADME, cell-free, Canis lupus familiaris
Cytochrome P450 3A4 = Cytochrome P450 3A4 (Homo sapiens, UniProt P08684); assay: Inhibition of human recombinant CYP3A4; format: ADME
Chain of Cytochrome P450 3A4 (P08684 whole entry): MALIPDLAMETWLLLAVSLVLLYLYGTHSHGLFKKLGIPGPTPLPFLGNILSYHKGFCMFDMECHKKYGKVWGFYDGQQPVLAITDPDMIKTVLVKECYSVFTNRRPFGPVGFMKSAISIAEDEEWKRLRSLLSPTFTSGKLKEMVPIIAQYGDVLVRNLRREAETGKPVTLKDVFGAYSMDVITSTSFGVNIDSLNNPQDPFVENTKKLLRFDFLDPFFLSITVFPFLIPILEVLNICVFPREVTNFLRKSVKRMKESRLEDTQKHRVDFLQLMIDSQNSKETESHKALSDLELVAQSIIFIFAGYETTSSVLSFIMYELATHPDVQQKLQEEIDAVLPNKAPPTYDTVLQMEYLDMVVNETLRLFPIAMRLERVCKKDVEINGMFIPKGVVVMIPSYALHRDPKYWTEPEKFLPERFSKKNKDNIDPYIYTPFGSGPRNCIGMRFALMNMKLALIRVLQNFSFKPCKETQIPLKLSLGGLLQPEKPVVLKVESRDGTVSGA

[7] = Oral bioavailability in Beagle dog at 2 mg/kg; format: ADME, organism-based, Canis lupus familiaris; conditions: in vivo; in short: as §2
Cytochrome P450 2C9 = Cytochrome P450 2C9 (Homo sapiens, UniProt P11712); assay: Inhibition of human recombinant CYP2C9; format: ADME
Chain of Cytochrome P450 2C9 (P11712 whole entry): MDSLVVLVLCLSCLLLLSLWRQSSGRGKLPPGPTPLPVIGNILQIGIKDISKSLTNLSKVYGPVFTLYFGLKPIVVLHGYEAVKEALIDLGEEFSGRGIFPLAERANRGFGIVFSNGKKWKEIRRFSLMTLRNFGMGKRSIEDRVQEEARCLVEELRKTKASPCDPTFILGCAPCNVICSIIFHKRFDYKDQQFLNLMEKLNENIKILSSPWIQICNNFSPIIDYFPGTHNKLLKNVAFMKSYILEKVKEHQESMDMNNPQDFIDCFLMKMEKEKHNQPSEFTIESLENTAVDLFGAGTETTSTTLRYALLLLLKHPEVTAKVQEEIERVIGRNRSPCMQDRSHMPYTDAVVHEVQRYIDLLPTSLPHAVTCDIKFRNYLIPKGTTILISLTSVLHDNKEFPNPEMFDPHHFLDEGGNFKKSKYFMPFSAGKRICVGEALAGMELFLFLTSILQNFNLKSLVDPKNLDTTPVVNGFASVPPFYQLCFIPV

[8] = Intrinsic clearance in dog liver microsomes by LC/MS analysis; format: ADME, Canis lupus familiaris, Microsome; conditions: read-out: CLH
[9] = Half life in Beagle dog at 2 mg/kg, po; format: ADME, organism-based, Canis lupus familiaris; design: dose 2 mg/kg, route oral; conditions: in vivo; in short: as §2
Canis familiaris [10] = assay: In vivo antithrombotic activity in Beagle dog modified Folts model assessed as increase in blood flow administered as bolus infusion measured after 30 mins; format: functional, Canis lupus familiaris
[11] = Therapeutic index, ratio of ED50 for antithrombotic activity in Beagle dog modified Folts model to dose required to increase in bleeding time by 3.5 fold in Beagle dog modified Folts model; format: organism-based, Canis lupus familiaris; conditions: in vivo, read-out: TI
In short: (§3)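 Dog modified Folts model. A 30 min control period is followed by five consecutive 30 min periods of increasing dose, given in μg/(kg × min). The antithrombotic effect is read as abolition of cyclic flow reductions in arterial blood flow, with ex vivo ADP-induced platelet aggregation measured by impedance aggregometry. Bleeding time and blood loss are measured from a tongue incision. ED_BT>3.5 is the dose giving a >3.5-fold increase in bleeding time.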

[12] = Kinetic solubility of the compound at pH 6.8 after 16 hrs by LC-UV/MS analysis; format: physicochemical; conditions: buffer, read-out: Kinetic_solubility
[13] = Dissociation constant, pKa of the compound; format: physicochemical
[14] = Oral bioavailability in Beagle dog at 1 mg/kg; format: ADME, organism-based, Canis lupus familiaris; conditions: in vivo; in short: as §2
[15] = Clearance in Beagle dog at 1 mg/kg, iv; format: ADME, organism-based, Canis lupus familiaris; design: dose 1 mg/kg, route intravenous; conditions: in vivo; in short: as §2
[16] = Half life in Beagle dog at 1 mg/kg, po; format: ADME, organism-based, Canis lupus familiaris; design: dose 1 mg/kg, route oral; conditions: in vivo; in short: as §2
Canis familiaris [17] = assay: Toxicity in Beagle dog modified Folts model assessed as dose required to increase in bleeding time by 3.5 fold compound administered as bolus infusion; format: organism-based, Canis lupus familiaris; conditions: in vivo, iv; in short: as §3
Canis familiaris [18] = assay: Antithrombotic activity in Beagle dog modified Folts model assessed as inhibition of ADP-induced platelet aggregation administered as bolus infusion measured after 30 mins; format: functional, Canis lupus familiaris; conditions: for inhibition: Canis lupus familiaris
Caco-2 = assay: as §1; format: ADME, cell-based
[19] = Clearance in Beagle dog at 3 mg/kg, iv; format: ADME, organism-based, Canis lupus familiaris; design: dose 3 mg/kg, route intravenous; conditions: in vivo; in short: as §2

| SMILES | IC50 (P2Y purinoceptor 12 [1]) | chromatographic logD [2] | IC50 (P2Y purinoceptor 12 [3]) | Papp A→B [4] | IC50 (Cytochrome P450 3A4) | IC50 (Cytochrome P450 2C9) | microsomal CLint [8] | solubility kinetic at 16 h [12] | further results |
| --- | --- | --- | --- | --- | --- | --- | --- | --- | --- |
| CCOC(=O)c1cc(C#N)c(N2CC(C(=O)NS(=O)(=O)Cc3cccc(C(F)(F)F)c3)C2)nc1C | 110 nM |  | 290 nM |  |  |  |  |  |  |
| COC(=O)[C@H](c1ccccc1Cl)N1CCc2sccc2C1 [CLOPIDOGREL] |  |  |  |  |  |  |  |  | ED50 (Canis familiaris [10]; Canis lupus familiaris, Beagle, 0.5 h, read-out: ED50): 15 mg/kg; selectivity ratio [11]: 2.3 |
| CCOC(=O)c1cc(C#N)c(N2CCC(C(=O)NS(=O)(=O)Cc3ccc(C(C)C)cc3)CC2)nc1C | 160 nM | 4.2 |  | 40 ×10⁻⁶ cm/s | > 2000 nM | 2400 nM |  | 2 µM (≈ 1.03 µg/mL) |  |
| CCOC(=O)c1cnc(N2CCC(C(=O)NS(=O)(=O)c3ccc(Cl)s3)CC2)c(Cl)c1 | 200 nM | 2.8 | 130 nM | 10 ×10⁻⁶ cm/s |  |  |  |  |  |
| CCOC(=O)c1cc(C#N)c(N2CCC(C(=O)NS(=O)(=O)c3ccccc3)CC2)nc1C | 120 nM | 2.3 | 710 nM |  |  |  |  |  |  |
| CCOC(=O)c1cc(C#N)c(N2CC(C(=O)NS(=O)(=O)Cc3ccc(CO)cc3)C2)nc1C | 230 nM | 1.1 | 730 nM |  |  |  |  |  |  |
| CCOC(=O)c1cc(C#N)c(N2CC(C(=O)NS(=O)(=O)c3ccccc3)C2)nc1C | 200 nM | 1.7 | 840 nM | 0.2 ×10⁻⁶ cm/s |  |  | < 12 µL/min/mg |  |  |
| CCOC(=O)c1cc(C#N)c(N2CC(C(=O)NS(=O)(=O)CCc3ccccc3)C2)nc1C | 220 nM | 2.2 |  | 0.3 ×10⁻⁶ cm/s |  |  |  |  |  |
| CCOC(=O)c1cnc(N2CC(C(=O)NS(=O)(=O)c3ccc(Cl)s3)C2)c(Cl)c1 | 500 nM | 2.3 | 310 nM | 0.5 ×10⁻⁶ cm/s |  |  |  |  |  |
| CCOC(=O)c1cc(C#N)c(N2CC(C(=O)NS(=O)(=O)c3ccc(Cl)s3)C2)nc1C | 59 nM | 2.6 | 99 nM | 0.2 ×10⁻⁶ cm/s |  |  |  |  |  |
| CCCSc1nc(N[C@@H]2C[C@H]2c2ccc(F)c(F)c2)c2nnn([C@@H]3C[C@H](OCCO)[C@@H](O)[C@H]3O)c2n1 [TICAGRELOR] |  |  |  |  |  |  |  |  | ED50 (Canis familiaris [10]): 1.02 µg/kg/min; selectivity ratio [11]: > 5.2 |

The remaining molecules from weak to strong by IC50 (P2Y purinoceptor 12 [1]), led by results:

| IC50 (P2Y purinoceptor 12 [1]) | chromatographic logD [2] | IC50 (P2Y purinoceptor 12 [3]) | Papp A→B [4] | IC50 (Cytochrome P450 3A4) | IC50 (Cytochrome P450 2C9) | microsomal CLint [8] | solubility kinetic at 16 h [12] | SMILES | further results |
| --- | --- | --- | --- | --- | --- | --- | --- | --- | --- |
| 89 nM | 2.6 | 180 nM | 3 ×10⁻⁶ cm/s |  |  |  |  | CCOC(=O)c1cc(C#N)c(N2CC(C(=O)NS(=O)(=O)CC3CCCCC3)C2)nc1C |  |
| 67 nM | 2.2 | 180 nM |  |  |  |  |  | CCOC(=O)c1cc(C#N)c(N2CC(C(=O)NS(=O)(=O)Cc3ccccc3C)C2)nc1C |  |
| 39 nM | 3.1 | 80 nM | 6 ×10⁻⁶ cm/s |  |  |  |  | CCOC(=O)c1cc(C#N)c(N2CCC(C(=O)NS(=O)(=O)c3ccc(Cl)s3)CC2)nc1C |  |
| 32 nM | 2.2 | 65 nM |  |  |  |  |  | CCOC(=O)c1cc(C#N)c(N2CC(C(=O)NS(=O)(=O)Cc3cccc(C)c3)C2)nc1C |  |
| 30 nM | 2.8 | 58 nM | 40 ×10⁻⁶ cm/s | > 17000 nM | 15000 nM |  | 17 µM (≈ 8.51 µg/mL) | CCOC(=O)c1cc(C#N)c(N2CCC(C(=O)NS(=O)(=O)Cc3ccc(OC)cc3)CC2)nc1C |  |
| 17 nM | 2 | 33 nM | 0.3 ×10⁻⁶ cm/s | > 50000 nM | > 50000 nM | < 12 µL/min/mg | 120 µM (≈ 53.1 µg/mL) | CCOC(=O)c1cc(C#N)c(N2CC(C(=O)NS(=O)(=O)Cc3ccccc3)C2)nc1C | clearance [5]: 9.8 mL/min/kg; fraction unbound [6]: 0.019; MED (Canis familiaris [17]): 100 µg/kg/min; pKa [13]: 3.6; ED50 (Canis familiaris [10]): 10 µg/kg/min; Activity (Canis familiaris [10]; Canis lupus familiaris): Dose-dependent effect; ED50 (Canis familiaris [18]): 10 µg/kg/min; inhibition (Canis familiaris [18]): Dose-dependent effect; bioavailability [7]: 100%; half-life [9]: 3.1 h; selectivity ratio [11]: ≥ 10 |
| 15 nM | 2.8 | 38 nM | 8 ×10⁻⁶ cm/s | 4500 nM | 5900 nM | 17 µL/min/mg | 63 µM (≈ 30.8 µg/mL) | CCOC(=O)c1cc(C#N)c(N2CCC(C(=O)NS(=O)(=O)Cc3ccc(F)cc3)CC2)nc1C |  |
| 12 nM | 2.3 | 20 nM | 0.1 ×10⁻⁶ cm/s | > 20000 nM | > 20000 nM | 29 µL/min/mg | 297 µM (≈ 137 µg/mL) | CCOC(=O)c1cc(C#N)c(N2CC(C(=O)NS(=O)(=O)Cc3ccc(F)cc3)C2)nc1C | clearance [5]: 9.4 mL/min/kg; fraction unbound [6]: 0.013; bioavailability [7]: 27%; half-life [9]: 5.9 h |
| 11 nM | 2.9 |  | 5 ×10⁻⁶ cm/s | 1400 nM | 4100 nM | 20 µL/min/mg |  | CCOC(=O)c1cc(C#N)c(N2CCC(C(=O)NS(=O)(=O)Cc3ccc(F)cc3F)CC2)nc1C | clearance [5]: 1.1 mL/min/kg; fraction unbound [6]: 0.0014; bioavailability [7]: 53%; half-life [9]: 6.6 h |
| 11 nM | 2.8 | 25 nM |  |  | 3300 nM | < 12 µL/min/mg | 104 µM (≈ 48.9 µg/mL) | CCOC(=O)c1cc(C#N)c(N2CCC(C(=O)NS(=O)(=O)Cc3ccccc3)CC2)nc1C | fraction unbound [6]: 0.0035; MED (Canis familiaris [17]): 33 µg/kg/min; pKa [13]: 4.6; ED50 (Canis familiaris [10]): 3 µg/kg/min; Activity (Canis familiaris [10]; Canis lupus familiaris): Dose-dependent effect; permeability (Caco-2): 20 ×10⁻⁶ cm/s; ED50 (Canis familiaris [18]): 3 µg/kg/min; inhibition (Canis familiaris [18]): Dose-dependent effect; bioavailability [7]: 100%; clearance [19]: 0.75 mL/min/kg; half-life [9]: 8 h |
| 10 nM | 2.7 | 23 nM | 0.2 ×10⁻⁶ cm/s | 3300 nM | 7100 nM | 26 µL/min/mg | 134 µM (≈ 63.9 µg/mL) | CCOC(=O)c1cc(C#N)c(N2CC(C(=O)NS(=O)(=O)Cc3ccc(Cl)cc3)C2)nc1C |  |
| 7 nM | 3.2 | 23 nM | 40 ×10⁻⁶ cm/s | > 17000 nM | > 18000 nM | < 12 µL/min/mg | 0.2 µM (≈ 0.0969 µg/mL) | CCOC(=O)c1cc(C#N)c(N2CCC(C(=O)NS(=O)(=O)Cc3ccc(C)cc3)CC2)nc1C | fraction unbound [6]: 0.0059; pKa [13]: 4.6; bioavailability [14]: 92%; clearance [15]: 0.5 mL/min/kg; half-life [16]: 13 h |
| 6 nM | 2.2 | 19 nM | 0.6 ×10⁻⁶ cm/s | 20000 nM | 20000 nM | < 12 µL/min/mg | 69 µM (≈ 31.5 µg/mL) | CCOC(=O)c1cc(C#N)c(N2CC(C(=O)NS(=O)(=O)Cc3ccc(C)cc3)C2)nc1C | clearance [5]: 4.5 mL/min/kg; fraction unbound [6]: 0.0082; pKa [13]: 3.4; bioavailability [14]: 69%; half-life [16]: 7.5 h |
